From PubChem BioAssay AID1737 (Vanderbilt High Throughput Screening Facility, 2009)
Inconclusive results are not listed. Active and inactive are the calls of the source.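 How the source made its calls: active means converged dose curve in at least two of three replicates, even with few points beside the midpoint; inactive means the rest, inconclusive results apart.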

Molecular target: Solute carrier family 12 member 5 (Homo sapiens) (UniProt Q9H2X9)
Test: KCC2 cotransporter modulators, thallium uptake, dose response, cell-based, HEK293-KCC2, thallium flux, FluoZin2, sodium-free, assay 3 (AID 1737)
Settings: HEK293-KCC2, thallium flux FluoZin2 fluorescence, Na-free
Summary of the method: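 compound = 11 doses, 3-fold steps, 30 µM top | assay system = HEK cells expressing human KCC2 cotransporter | controls = bumetanide as positive control | reagent = thallium sulfate stimulus | measure = EC50 from normalized thallium-flux slope | replication = triplicate | buffer or medium = Sodium-free N-methylglucamine chloride assay buffer | measured by = FluoZin2 fluorescence, 480/540 nm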

Solute carrier family 12 member 5 (Homo sapiens), sequence (Q9H2X9 whole entry, looked up): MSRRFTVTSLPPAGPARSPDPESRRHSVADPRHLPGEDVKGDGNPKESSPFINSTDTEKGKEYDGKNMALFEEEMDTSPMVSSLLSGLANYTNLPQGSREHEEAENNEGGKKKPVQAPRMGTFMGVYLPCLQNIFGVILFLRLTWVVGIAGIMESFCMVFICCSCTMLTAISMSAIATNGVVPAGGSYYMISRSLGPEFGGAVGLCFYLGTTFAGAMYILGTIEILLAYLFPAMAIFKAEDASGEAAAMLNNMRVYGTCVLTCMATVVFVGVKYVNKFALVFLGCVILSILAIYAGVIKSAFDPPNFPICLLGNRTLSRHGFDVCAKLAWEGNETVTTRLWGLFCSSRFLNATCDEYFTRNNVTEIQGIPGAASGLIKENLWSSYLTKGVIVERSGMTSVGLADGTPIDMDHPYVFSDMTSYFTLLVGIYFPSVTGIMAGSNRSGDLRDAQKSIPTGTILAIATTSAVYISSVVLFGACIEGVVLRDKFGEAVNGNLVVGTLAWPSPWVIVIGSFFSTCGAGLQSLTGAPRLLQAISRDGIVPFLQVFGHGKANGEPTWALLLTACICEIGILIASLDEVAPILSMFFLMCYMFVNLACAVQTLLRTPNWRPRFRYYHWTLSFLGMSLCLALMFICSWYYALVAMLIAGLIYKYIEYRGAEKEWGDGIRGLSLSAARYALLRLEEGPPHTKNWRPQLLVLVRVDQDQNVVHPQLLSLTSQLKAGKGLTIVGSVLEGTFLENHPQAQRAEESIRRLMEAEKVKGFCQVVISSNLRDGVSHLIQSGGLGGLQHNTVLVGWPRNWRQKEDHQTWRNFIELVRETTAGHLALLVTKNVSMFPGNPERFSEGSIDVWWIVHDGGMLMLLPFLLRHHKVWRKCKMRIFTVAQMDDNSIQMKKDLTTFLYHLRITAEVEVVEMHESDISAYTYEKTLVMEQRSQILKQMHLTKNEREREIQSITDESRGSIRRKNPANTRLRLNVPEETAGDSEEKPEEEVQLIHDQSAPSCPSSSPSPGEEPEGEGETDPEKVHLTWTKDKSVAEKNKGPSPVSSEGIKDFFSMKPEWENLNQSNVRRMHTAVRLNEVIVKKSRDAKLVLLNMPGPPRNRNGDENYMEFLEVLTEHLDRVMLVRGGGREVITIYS

SMILES	EC50
O=C(NC(=S)Nc1cccc2cccnc12)c1cccs1	inactive
COc1ccc(N2C(=S)N=C(Nc3cccc(C)c3)C23CCCCC3)cc1	417 nM
NC(=S)N=Nc1c(O)n(Cc2ccccc2)c2ccccc12	inactive
O=c1c2ccccc2[nH]c(=S)n1CCN1CCC(=C(c2ccc(F)cc2)c2ccc(F)cc2)CC1	inactive
O=[N+]([O-])c1ccc(-c2cn(-c3ccccc3F)c(=S)[nH]2)cc1	318 nM
Fc1cccc(F)c1/C=N/NC(=S)Nc1cccnc1	inactive
O=[N+]([O-])c1ccccc1/C=C/C=N/n1c(-c2ccc(Cl)cc2)n[nH]c1=S	inactive
COc1ccc(-c2nnc(-c3ccc(OCC(C)C)cc3)o2)cc1	inactive
Cc1onc(-c2ccccc2Cl)c1C(=O)NC(=S)Nc1ccc(C(C)C)cc1	inactive
O=C(NC(=S)Nc1ccc2c(c1)OCO2)c1ccc(Cl)cc1	inactive

The remaining lines, values ahead:

EC50	SMILES
inactive	CCOc1cccc(C(=O)NC(=S)Nc2cccc(C)c2)c1
inactive	Cc1ccc(-c2n[nH]c(=S)n2/N=C/C=C\c2ccccc2[N+](=O)[O-])cc1
inactive	COc1cccc(/C=c2\s/c(=C/C(=O)c3ccc(C)cc3)[nH]c2=O)c1OC
288 nM	CC(=O)c1cccc(NC(=S)NC(=O)c2ccc(C)cc2)c1
